Reference: PMC12510370 (Chemical Science, 2025)
Where two headings read alike, the source gives them in different places.

Assays:
Format in all cases: cell-based
HeLa cells [1] = experiment: Mitochondrial membrane potential with JC-1; details: 50 μM, 15 min, positive control
Method in brief: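 HeLa cells were untreated, given CCCP (50 μM, 15 min) as positive control, or treated with the test compound (4.5 nM, 24 h). Treated cells were then kept in the dark for 24 h or irradiated (450 nm, 15.5 mW cm−2, 15 min) and incubated 24 h more. Staining used JC-1 (2 μg mL−1, 20 min; λex 488 nm; monomer emission 510–530 nm, J-aggregate emission 590–610 nm).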

HeLa cells [2] = experiment: MTT
Method in brief: (§1)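 MTT assay on A549, HeLa and MRC9 cells, with cells kept in the dark or irradiated at 450 nm (15.5 mW cm−2, 15 min). […] IC50 values were derived for dark and light conditions. For A549 and HeLa, PI = IC50,dark/IC50,light.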

A549 cells = experiment: MTT
Method in brief: as §1

normal MRC9 cells = experiment: MTT
Method in brief: as §1

Row | Compound | mitochondrial membrane potential (JC-1) (HeLa cells [1]) | IC50 (HeLa cells [2]; read-out: IC50,dark, in the dark) [µM] | IC50 (HeLa cells [2]; read-out: IC50,light, irradiation at 450 nm (15.5 mW cm^−2, 15 min)) [µM] | IC50 (A549 cells; read-out: IC50,dark, A549, in the dark) [µM] | IC50 (A549 cells; read-out: IC50,light, A549, irradiation at 450 nm (15.5 mW cm^−2, 15 min)) [µM] | IC50 (normal MRC9 cells; read-out: IC50,dark, MRC9, in the dark) [µM] | IC50 (normal MRC9 cells; read-out: IC50,light, MRC9, irradiation at 450 nm (15.5 mW cm^−2, 15 min)) [µM]
1 | N#CC(C#N)=NNc1cccc(Cl)c1 [CCCP, carbonyl cyanide m-chlorophenyl hydrazone] | reduced the intensity of the red channel | – | – | – | – | – | –
2 | 1-phenyl-5-thioxo-5,6-dihydro-[1,2,4]triazolo[1,5-c]quinazolin-1-ium-2-thiolate [p-Httqt] | – | > 100 | > 100 | > 100 | > 100 | > 100 | > 100
